Test results published in ChEMBL document CHEMBL1121486, “Synthesis of nitrosourea derivatives of pyridine and piperidine as potential anticancer agents” (1980).
Where “and” joins values, the source holds several entries; their conditions need not be identical. Identical values can stand only once.

Columns and labels:
[1] = tested on: Lewis lung carcinoma cell line; experiment: Effect of compound on Lewis Lung carcinoma after single ip injection on day 1 recorded as animal weight difference of the treated and the control (T-C) at OD of 64-2 mg/kg; type: functional, Mus musculus
[2] = tested on: Lewis lung carcinoma cell line; experiment: Effect of compound on Lewis Lung carcinoma after single dose injected intraperitoneally on day 1 recorded as animal weight difference of the treated and the control (T-C) at OD of 64 mg/kg; type: functional, Mus musculus; settings: route intraperitoneal
[3] = tested on: Mus musculus; experiment: Compound tested for the effect on total white blood cell count and reported as percentage change from control on day 5 at 40.25 mg/kg (ip); type: functional
In short: (§1)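 Total white blood cell count in mice. Treatment was intraperitoneal at the listed mg/kg doses, 10 mice per group. Counts were taken on days 3, 5 and 7 and expressed as % change from control, with the control being each group's predose value. Significance was taken at p ≤ 0.05.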

[4] = tested on: Mus musculus; experiment: Compound tested for the effect on total white blood cell count and reported as percentage change from control on day 5 at 90.5 mg/kg (ip); type: functional; in short: as §1
[5] = tested on: Mus musculus; experiment: Compound tested for the effect on total white blood cell count and reported as percentage change from control on day 7 at 40.25 mg/kg (ip); type: functional; in short: as §1
[6] = tested on: Mus musculus; experiment: Compound tested for the effect on total white blood cell count and reported as percentage change from control on day 3 at 11.31 mg/kg (ip); type: functional; in short: as §1
[7] = tested on: Mus musculus; experiment: Compound tested for the effect on total white blood cell count and reported as percentage change from control on day 3 at 22.63 mg/kg (ip); type: functional; in short: as §1
[8] = tested on: Mus musculus; experiment: Compound tested for the effect on total white blood cell count and reported as percentage change from control on day 3 at 40.25 mg/kg (ip); type: functional; in short: as §1
[9] = tested on: Mus musculus; experiment: Compound tested for the effect on total white blood cell count and reported as percentage change from control on day 3 at 90.5 mg/kg (ip); type: functional; in short: as §1
[10] = tested on: Mus musculus; experiment: Compound tested for the effect on total white blood cell count and reported as percentage change from control on day 5 at 22.63 mg/kg (ip); type: functional; in short: as §1
[11] = tested on: Lewis lung carcinoma cell line; experiment: Effect of compound on Lewis Lung carcinoma after single dose injected intraperitoneally on day 1 recorded as percentage of cured animals at OD of 64 mg/kg; settings: Mus musculus, route intraperitoneal
[12] = tested on: 3EM 37; experiment: Compound tested for activity against 3EM 37 mouse ependymoblastoma after single ip injection on day 1 at optimal dose of 128 mg/kg (Dose range 256-16); type: functional; settings: route intraperitoneal
[13] = tested on: 3EM 37; experiment: Effect of compound on 3EM 37 mouse ependymoblastoma after single ip injection on day 1 recorded as animal weight difference of the treated and the control (T-C) at OD of 100 mg/kg; type: functional; settings: route intraperitoneal
[14] = tested on: 3EM 37; experiment: Effect of compound on 3EM 37 mouse ependymoblastoma after single ip injection on day 1 recorded as percentage of cured animals at OD of 100 mg/kg; type: functional; settings: route intraperitoneal
[15] = tested on: 3EM 37; experiment: Compound tested for toxicity against 3EM 37 mouse ependymoblastoma after single ip injection on day 1 at optimal dose (OD) of 100 mg/kg on the 5th day after the injection of the compound; (10/10); settings: route intraperitoneal

| SMILES | Optimal dose [1] [mg/kg] | T-C [2] [g] | Change [3] [%] | Change [4] [%] | Change [5] [%] | Change [6] [%] | Change [7] [%] | Change [8] [%] | Change [9] [%] | Change [10] | T/C [11] [%] | Optimal dose [12] [mg/kg] | T-C [13] [g] | T/C [14] [%] | Survival [15] |
| --- | --- | --- | --- | --- | --- | --- | --- | --- | --- | --- | --- | --- | --- | --- | --- |
| O=NN(CCCl)C(=O)NCCCl [CARMUSTINE] | 32 | -3.5 | -22 | -48 | -41 | -47 | -33 | -46 | -68 | -28% and -42% | >353 | – | – | – | – |
| CC1CCC(NC(=O)N(CCCl)N=O)CC1 (stereo not given) [SEMUSTINE] | – | – | – | – | – | – | – | – | – | – | – | 128 | 1 | 204 | 9 |
